# Source: ChEMBL document CHEMBL3046803, “Synthesis and insecticidal activities of novel anthranilic diamides containing acylthiourea and acylurea” (2012)
# What was measured:
# Format in all cases: functional
# [1] = test system: Plutella xylostella; experiment: Insecticidal activity against Plutella xylostella (diamondback moth) s-instar larvae infected in fresh cabbage leaves assessed as larvicidal activity at 20 mg/L measured 2 days post dose
# Outline: (§1)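 Leaf-dip (spray) test: a 200 mg/L stock in DMF was diluted with distilled water. Cabbage leaf disks (6 × 2 cm) were sprayed for 3 s, dried, and placed individually in glass tubes. Each disk received 30 second-instar larvae. Mortality was scored at 2 days; triplicate.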
# [2] = test system: Mythimna separata; experiment: Insecticidal activity against Mythimna separata (Oriental armyworm) fourth-instar larvae infected Zea mays leaves assessed as larvicidal activity at 5 mg/L measured 2 days post dose
# Outline: (§2)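 Foliar application test: individual corn (Tangyu 10) leaves were placed on moistened filter paper in Petri dishes.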
# [3] = test system: Mythimna separata; experiment: Insecticidal activity against Mythimna separata (Oriental armyworm) fourth-instar larvae infected Zea mays leaves assessed as larvicidal activity at 10 mg/L measured 2 days post dose; outline: as §2
# [4] = test system: Mythimna separata; experiment: Insecticidal activity against Mythimna separata (Oriental armyworm) fourth-instar larvae infected Zea mays leaves assessed as larvicidal activity at 20 mg/L measured 2 days post dose; outline: as §2
# [5] = test system: Mythimna separata; experiment: Insecticidal activity against Mythimna separata (Oriental armyworm) fourth-instar larvae infected Zea mays leaves assessed as larvicidal activity at 50 mg/L measured 2 days post dose; outline: as §2
# [6] = test system: Mythimna separata; experiment: Insecticidal activity against Mythimna separata (Oriental armyworm) fourth-instar larvae infected Zea mays leaves assessed as larvicidal activity at 100 mg/L measured 2 days post dose; outline: as §2
# [7] = test system: Mythimna separata; experiment: Insecticidal activity against Mythimna separata (Oriental armyworm) fourth-instar larvae infected Zea mays leaves assessed as larvicidal activity at 200 mg/L measured 2 days post dose; outline: as §2
# [8] = test system: Plutella xylostella; experiment: Insecticidal activity against Plutella xylostella (diamondback moth) s-instar larvae infected in fresh cabbage leaves assessed as larvicidal activity measured 2 days post dose; settings: 48 h; outline: as §1
# [9] = test system: Plutella xylostella; experiment: Insecticidal activity against Plutella xylostella (diamondback moth) s-instar larvae infected in fresh cabbage leaves assessed as larvicidal activity at 0.001 mg/L measured 2 days post dose; outline: as §1
# [10] = test system: Plutella xylostella; experiment: Insecticidal activity against Plutella xylostella (diamondback moth) s-instar larvae infected in fresh cabbage leaves assessed as larvicidal activity at 0.01 mg/L measured 2 days post dose; outline: as §1
# [11] = test system: Plutella xylostella; experiment: Insecticidal activity against Plutella xylostella (diamondback moth) s-instar larvae infected in fresh cabbage leaves assessed as larvicidal activity at 1 mg/L measured 2 days post dose; outline: as §1
# [12] = test system: Plutella xylostella; experiment: Insecticidal activity against Plutella xylostella (diamondback moth) s-instar larvae infected in fresh cabbage leaves assessed as larvicidal activity at 0.1 mg/L measured 2 days post dose; outline: as §1
# [13] = test system: Culex pipiens pallens; experiment: Insecticidal activity against Culex pipiens pallens (mosquito) fourth-instar larvae assessed as larvicidal activity at 0.5 mg/L measured 3 days post dose
# Outline: (§3)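 Mosquito larvicidal test: compounds were dissolved in acetone and diluted with distilled water to the test concentrations.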
# [14] = test system: Culex pipiens pallens; experiment: Insecticidal activity against Culex pipiens pallens (mosquito) fourth-instar larvae assessed as larvicidal activity at 2 mg/L measured 3 days post dose; outline: as §3
# [15] = test system: Culex pipiens pallens; experiment: Insecticidal activity against Culex pipiens pallens (mosquito) fourth-instar larvae assessed as larvicidal activity at 1 mg/L measured 3 days post dose; outline: as §3
SMILES,Activity [1] [%],Activity [2] [%],Activity [3] [%],Activity [4] [%],Activity [5] [%],Activity [6] [%],Activity [7] [%],LC50 [8] [ng/mL],Activity [9] [%],Activity [10] [%],Activity [11] [%],Activity [12] [%],Activity [13] [%],Activity [14] [%],Activity [15] [%]
Cc1cc(Cl)cc(C(=O)NC2CC2)c1NC(=S)NC(=O)c1cc(C(F)(F)F)nn1-c1ncccc1Cl,100,30,100,100,100,100,100,0.25,71,100,100,100,,,
Cc1cc(Br)cc(C(=O)NCc2ccccc2)c1NC(=S)NC(=O)c1cc(C(F)(F)F)nn1-c1ncccc1Cl,100,,0,100,100,100,100,0.65,57,100,100,100,,,
Cc1cc(Cl)cc(C(=O)NC(C)(C)C)c1NC(=S)NC(=O)c1cc(Br)nn1-c1ncccc1Cl,,40,100,100,100,100,100,,,,,,30,100,90
